The source of these data is ChEMBL document CHEMBL1136012, “Synthesis and structure-activity relationships of novel 7-substituted 1,4-dihydro-4-oxo-1-(2-thiazolyl)-1,8-naphthyridine-3-carboxylic acids as antitumor agents. Part 1” (J Med Chem, 2002).

The test system of experiment [1] is P388. The experiment can be described thus: Cytotoxic activity of compound against Murine P388 Leukemia. The experiment is classed as functional, cell-based, Mus musculus. The note with it: Mus musculus, P388; read-out: IC50. The essentials:
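Murine P388 cells were cultured in EMEM with 10% FBS, 2 mM glutamine, 50 units/mL penicillin and 50 μg/mL streptomycin. They were seeded at (1–2) × 10^4 cells/mL without preincubation and exposed to varying concentrations for 72 h at 37 °C, 5% CO2. MTT was then added for 4 h, formazan dissolved in DMSO and read at 570/690 nm.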

In experiment [2] the test system is P388. Nature of the experiment: […] antitumor activity f compound against P388 leukemia cells at a dose of […] mg/kg. It counts as functional, Mus musculus.
The subject of experiment [3] is P388. The experiment can be described thus: […] antitumor activity of compound against P388 leukemia cells at a dose of 3.13 mg/kg. The experiment is classed as functional, Mus musculus. The essentials: (§1)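 In vivo study: BDF1 mice received 10^6 P388 leukemia cells ip as diluted ascites fluid. Test compounds were suspended in 0.4% CMC and given ip on days 1 and 5 after implantation, with seven mice per group. The endpoint is T/C% = median survival time of the treated group / median survival time of controls × 100.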

The subject of experiment [4] is P388. Nature of the experiment: […] antitumor activity of compound against P388 leukemia cells at a dose of 50 mg/kg. The experiment is classed as functional, Mus musculus. The method, boiled down:
as §1

Another experiment concerns A-427. Nature of the experiment: Cytotoxic activity of compound against A-427 lung human tumor cell line. The experiment is classed as functional, cell-based. The method, boiled down: (§2)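 Cells were kept in EMEM with 10% FBS, 2 mM glutamine, NEAA and 1 mM sodium pyruvate. They were seeded at (1–2) × 10^4 cells/mL and preincubated for 24 h. They were then exposed to graded concentrations for 72 h at 37 °C in 5% CO2. MTT was added for a further 4 h and the formazan dissolved in DMSO, with absorbance at 570/690 nm.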

Experiment [5] is described as follows: Cytotoxic activity of compound against AZ-521 stomach human tumor cell line. It counts as functional. The essentials: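 AZ-521 cells were grown in EMEM with 10% FBS, 2 mM glutamine and NEAA. They were plated at (1–2) × 10^4 cells/mL and preincubated for 24 h, then treated with a range of concentrations for 72 h at 37 °C, 5% CO2. After a 4 h MTT step, the formazan was dissolved in DMSO and read at 570 nm (reference 690 nm).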

The target of another experiment is DNA topoisomerase II (Homo sapiens, UniProt P11388+Q02880). The experiment can be described thus: Inhibitory activity in a DNA cleavage assay using HeLa DNA topoisomerase II yielding its effective concentration. The experiment is classed as protein assay.
The next experiment relates to G-361. Nature of the experiment: Cytotoxic activity of compound against G-361 melanoma human tumor cell line. It counts as functional, cell-based. The essentials:
(§3)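 Culture was in McCoy's 5A with 10% FBS. Cells were seeded at (1–2) × 10^4 cells/mL, preincubated for 24 h, then incubated with various concentrations for 72 h at 37 °C under 5% CO2. MTT was added for 4 h and the formazan dissolved in DMSO, with A570 read against 690 nm.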

The test system of the next experiment is HT-29. The experiment can be described thus: Cytotoxic activity of compound against HT-29 colon human tumor cell line. The experiment is classed as functional, cell-based. The method, boiled down:
as §3

Experiment [6] deals with P388. The experiment can be described thus: In vitro antitumor activity of compound against P388 leukemia cells at a dose of […] mg/kg. The experiment is classed as functional, Mus musculus. Also on record: concentration or dose not given beside the values.
Experiment [7] can be described thus: Cytotoxic activity of compound against SCaBER bladder squamous human tumor cell line. It counts as functional, cell-based. The method, boiled down:
as §2

The subject of another experiment is SK-OV-3. Nature of the experiment: Cytotoxic activity of compound against SK-OV-3 ovary human tumor cell line. The note with it: SK-OV-3, Female gonad. The experiment is classed as functional, cell-based. The essentials: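 SK-OV-3 cells were maintained in McCoy's 5A with 15% FBS. After seeding at (1–2) × 10^4 cells/mL and 24 h preincubation, wells received graded concentrations for 72 h at 37 °C, 5% CO2. A 4 h MTT incubation followed, with DMSO solubilization and absorbance at 570/690 nm.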

With `Cl.O=C(O)c1cn(-c2nccs2)c2nc(N3CCC(O)C3)c(F)cc2c1=O` (stereo not given), the IC50 – broadly, the concentration that gives 50% inhibition – in the experiment on P388 [1] amounted to 0.036 µg/mL. The figures for the T/C in the experiment with P388 [2], with P388 [3] and with P388 [4] were 175%, 138% and 225%, respectively.
With `Cl.NC1CCN(c2nc3c(cc2F)c(=O)c(C(=O)O)cn3-c2nccs2)C1` (stereo not given), the IC50 in the experiment on A-427 was 0.22 µg/mL; in [5] it was 0.35 µg/mL; against DNA topoisomerase II, above 200 µg/mL; in the experiment with G-361 it was 0.39 µg/mL; with HT-29, 1.2 µg/mL; in the experiment on P388 [1] it was 0.021 µg/mL. Further, the half-maximal inhibitory concentration (IC50) in [7] was 0.34 µg/mL; with SK-OV-3, 0.93 µg/mL. Further, the T/C (in general, the ratio of treated to control) with P388 [6] was 213%; with P388 [3] it was 150%; in the experiment on P388 [4], above 375%.
